Reference: ChEMBL document CHEMBL1140391, “8-Substituted 3,4-dihydroquinolinones as a novel scaffold for atypical antipsychotic activity” (Bioorg Med Chem Lett, 2005)

Tests used:
[1] = molecular target: 5-hydroxytryptamine receptor 2A (Homo sapiens, UniProt P28223); experiment: Binding affinity for 5-hydroxytryptamine 2A receptor expressed in 3T3 cells; assay type: cell-based
Procedure, shortened: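 [³H]Ketanserin displacement on membranes of Swiss 3T3 cells expressing human 5-HT2A receptors. Incubation was 120 min across varying compound concentrations. Nonspecific binding came from high unlabeled ketanserin. Bound and free label were separated by vacuum filtration, and bound label was quantified by liquid scintillation. Percent inhibition of specific binding was fitted by nonlinear regression to give IC₅₀, then converted to Ki with Cheng–Prusoff.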

[2] = molecular target: D(2) dopamine receptor (Homo sapiens, UniProt P14416); experiment: Binding affinity against Dopamine receptor D2 expressed in CHO cells; assay type: cell-based
Chain of D(2) dopamine receptor (P14416 whole entry): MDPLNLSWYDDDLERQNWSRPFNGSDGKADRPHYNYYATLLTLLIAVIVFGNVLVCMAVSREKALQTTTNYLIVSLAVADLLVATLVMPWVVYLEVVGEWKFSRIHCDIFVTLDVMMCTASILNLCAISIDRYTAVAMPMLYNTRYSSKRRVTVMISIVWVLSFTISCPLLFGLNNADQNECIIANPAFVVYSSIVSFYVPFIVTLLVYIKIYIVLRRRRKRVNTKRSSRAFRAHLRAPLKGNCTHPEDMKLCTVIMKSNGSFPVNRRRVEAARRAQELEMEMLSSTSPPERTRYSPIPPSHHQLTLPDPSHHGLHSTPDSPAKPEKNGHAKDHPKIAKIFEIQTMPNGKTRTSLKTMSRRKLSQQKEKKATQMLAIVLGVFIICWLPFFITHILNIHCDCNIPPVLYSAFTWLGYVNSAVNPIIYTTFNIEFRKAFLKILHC
Procedure, shortened: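 Radioligand binding with [³H]spiperone on membranes of CHO cells expressing human DA D₂ receptors. Membranes and radioligand were incubated 120 min with or without varying compound concentrations. Haloperidol at high concentration defined nonspecific binding. Bound label was separated by vacuum filtration and counted by liquid scintillation. IC₅₀ was fitted by nonlinear regression and converted to Ki with Cheng–Prusoff.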

Chain of 5-hydroxytryptamine receptor 2A (P28223 whole entry): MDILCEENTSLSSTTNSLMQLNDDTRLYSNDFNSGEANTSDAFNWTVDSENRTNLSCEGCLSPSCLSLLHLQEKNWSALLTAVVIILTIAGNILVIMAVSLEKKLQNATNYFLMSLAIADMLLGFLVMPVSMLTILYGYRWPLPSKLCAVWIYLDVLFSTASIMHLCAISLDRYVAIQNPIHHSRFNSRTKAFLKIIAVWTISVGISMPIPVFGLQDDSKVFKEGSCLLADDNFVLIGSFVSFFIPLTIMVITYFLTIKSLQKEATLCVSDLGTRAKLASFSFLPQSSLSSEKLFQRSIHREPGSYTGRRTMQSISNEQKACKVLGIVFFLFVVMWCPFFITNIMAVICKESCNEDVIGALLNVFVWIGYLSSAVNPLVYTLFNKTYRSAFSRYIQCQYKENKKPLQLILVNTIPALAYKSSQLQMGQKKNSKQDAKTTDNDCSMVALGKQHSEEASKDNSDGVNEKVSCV

Row | Ki [1] [nM] | Ki [2] [nM] | SMILES
1 | 0.18 | 59 | CC1(C)CCNc2c(CCN3CCN(c4nsc5ccccc45)CC3)cccc21
2 | 0.05 | > 100 | CC1CC(=O)Nc2c(CCN3CCN(c4nsc5ccccc45)CC3)cc(Cl)cc21 (configuration not stated)
3 | 0.61 | 16 | CC1CCN(C(=O)c2ccccc2)c2c(CCN3CCN(c4nsc5ccccc45)CC3)cccc21 (configuration not stated)
4 | 1.06 | 73 | CC1Cc2cccc(CCN3CCN(c4nsc5ccccc45)CC3)c2NC1=O (configuration not stated)
5 | 0.32 | 17 | CC(=O)N1CCC(C)c2c(C)ccc(CCN3CCN(c4noc5ccccc45)CC3)c21 (configuration not stated)
6 | 0.59 | 25 | CC1CCN(C(=O)C2CCCCC2)c2c(CCN3CCN(c4nsc5ccccc45)CC3)cccc21 (configuration not stated)
7 | 0.17 | 15 | CC1CC(=O)Nc2c(CCN3CCN(c4nsc5ccccc45)CC3)cc(F)cc21 (configuration not stated)
8 | 0.75 | 12 | CC(=O)N1CCC(C)c2c(C)ccc(CCN3CCN(c4nsc5ccccc45)CC3)c21 (configuration not stated)
9 | 0.28 | 35 | Cc1cc(CCN2CCN(c3noc4ccccc34)CC2)c2c(c1)C(C)CC(=O)N2 (configuration not stated)
10 | 1.07 | 4 | COc1cccc(CC(=O)N2CCC(C)c3cccc(CCN4CCN(c5nsc6ccccc56)CC4)c32)c1 (configuration not stated)
11 | 0.31 | > 50 | CC(=O)N1CCC(C)c2cc(Cl)cc(CCN3CCN(c4nsc5ccccc45)CC3)c21 (configuration not stated)
12 | 0.28 | 55 | CC1(C)CCNc2c(CCN3CCN(c4nsc5ccccc45)CC3)cc(F)cc21
13 | 0.3 | 17 | CC(=O)N1CCC(C)c2cccc(CCN3CCN(c4nsc5ccccc45)CC3)c21 (configuration not stated)
14 | 0.29 | 29 | CC(=O)N1CCC(C)c2cc(F)cc(CCN3CCN(c4noc5ccccc45)CC3)c21 (configuration not stated)
15 | 0.22 | 21 | CC1CC(=O)Nc2c(CCN3CCN(c4nsc5ccccc45)CC3)cccc21 (configuration not stated)
16 | 0.28 | > 100 | CC1CC(=O)Nc2c(CCN3CCN(c4noc5ccccc45)CC3)cc(F)cc21 (configuration not stated)
17 | 0.28 | > 100 | O=C1CCc2cccc(CCN3CCN(c4nsc5ccccc45)CC3)c2N1
18 | 0.17 | 81 | CC1CC(=O)N(C)c2c(CCN3CCN(c4nsc5ccccc45)CC3)cccc21 (configuration not stated)
19 | 0.44 | 18 | CC(=O)N1CCC(C)c2cc(F)cc(CCN3CCN(c4nsc5ccccc45)CC3)c21 (configuration not stated)
20 | 190 | > 100 | CC1CC(=O)Nc2c(CCN3CCN(c4noc5ccccc45)CC3)cccc21 (configuration not stated)
21 | 2.23 | 92 | CC1CC(=O)Nc2c(CCN3CCN(c4n[s+]([O-])c5ccccc45)CC3)cc(F)cc21 (configuration not stated)
22 | 0.18 |  | O=C1CC(c2ccccc2)c2cccc(CCN3CCN(c4nsc5ccccc45)CC3)c2N1 (configuration not stated)
23 | 2.15 | 12 | CC(=O)N1CCC(c2ccccc2)c2cccc(CCN3CCN(c4nsc5ccccc45)CC3)c21 (configuration not stated)
24 | 0.13 | 11 | Cc1ccc(CCN2CCN(c3nsc4ccccc34)CC2)c2c1C(C)CC(=O)N2 (configuration not stated)
